In ChEMBL document CHEMBL4689842, “EUbOPEN Chemogenomics Library wave 1” (2021):

Test system: HEK-293T
Assay: Multiplex assay against HEK293T;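 as to Population Tubulin-Different-Phenotype (%): share of the cells with healthy nuclei that show this phenotype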
Format: toxicity, cell-based
Details: human
Summary of the method: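 Tubulin, mitochondrial-mass and membrane-permeability phenotypes are per cents of healthy-nucleus cells. Cells were gated by CellPathfinder machine learning into Hoechst high-intensity objects or normal cells, normal cells into healthy, pyknosed or fragmented nuclei, and pyknosed cells into mitotic or apoptotic. Before that, live cells stained at seeding with Hoechst33342, BioTracker Green Microtubule Cytoskeleton Dye, MitoTracker Red and Annexin V Alexa Fluor 680 were imaged on a CQ1 microscope at 37°C and 5% CO2 after compound addition.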

[1] = 12 h, 1 µM, compound concentration 1 uM, replicate 1
[2] = 12 h, 1 µM, compound concentration 1 uM, replicate 2
[3] = 12 h, 10 µM, compound concentration 10 uM, replicate 1
[4] = 12 h, 10 µM, compound concentration 10 uM, replicate 2
[5] = 24 h, 1 µM, compound concentration 1 uM, replicate 1
[6] = 24 h, 1 µM, compound concentration 1 uM, replicate 2
[7] = 24 h, 10 µM, compound concentration 10 uM, replicate 1
[8] = 24 h, 10 µM, compound concentration 10 uM, replicate 2
[9] = 48 h, 1 µM, compound concentration 1 uM, replicate 1
[10] = 48 h, 1 µM, compound concentration 1 uM, replicate 2
[11] = 48 h, 10 µM, compound concentration 10 uM, replicate 1
[12] = 48 h, 10 µM, compound concentration 10 uM, replicate 2

Cc1cn(-c2cc(NC(=O)c3ccc4c(c3)CN(c3cncnc3)C[C@@H]4C)cc(C(F)(F)F)c2)cn1
Population Apoptotic (%) [1]: 15%
Population Fragmented Nuclei (%) [1]: 25%
Population Healthy Nuclei (%) [1]: 52%
Population Hoechst High Intensity Objects (%) [1]: 20%
Population Membrane Permeable-Phenotype (%) [1]: 5%
Population Mitochondria Different-Phenotype (%) [1]: 6%
Population Mitotic Cells (%) [1]: 84%
Population Normal (%) [1]: 79%
Population Pyknosed Nuclei (%) [1]: 22%
Population Tubulin-Different-Phenotype (%) [1]: 4%
Total Cell Count [1]: 536
Population Apoptotic (%) [2]: 8%
Population Fragmented Nuclei (%) [2]: 6%
Population Healthy Nuclei (%) [2]: 87%
Population Hoechst High Intensity Objects (%) [2]: 3%
Population Membrane Permeable-Phenotype (%) [2]: 2%
Population Mitochondria Different-Phenotype (%) [2]: 8%
Population Mitotic Cells (%) [2]: 91%
Population Normal (%) [2]: 96%
Population Pyknosed Nuclei (%) [2]: 5%
Total Cell Count [2]: 1397
Population Apoptotic (%) [3]: 17%
Population Fragmented Nuclei (%) [3]: 17%
Population Healthy Nuclei (%) [3]: 62%
Population Hoechst High Intensity Objects (%) [3]: 13%
Population Membrane Permeable-Phenotype (%) [3]: 12%
Population Mitochondria Different-Phenotype (%) [3]: 6%
Population Mitotic Cells (%) [3]: 82%
Population Normal (%) [3]: 86%
Population Pyknosed Nuclei (%) [3]: 20%
Population Tubulin-Different-Phenotype (%) [3]: 37%
Total Cell Count [3]: 653
Population Apoptotic (%) [4]: 16%
Population Fragmented Nuclei (%) [4]: 5%
Population Healthy Nuclei (%) [4]: 88%
Population Hoechst High Intensity Objects (%) [4]: 4%
Population Membrane Permeable-Phenotype (%) [4]: 5%
Population Mitochondria Different-Phenotype (%) [4]: 24%
Population Mitotic Cells (%) [4]: 83%
Population Normal (%) [4]: 95%
Population Pyknosed Nuclei (%) [4]: 5%
Population Tubulin-Different-Phenotype (%) [4]: 40%
Total Cell Count [4]: 1483
Population Apoptotic (%) [5]: 23%
Population Fragmented Nuclei (%) [5]: 16%
Population Healthy Nuclei (%) [5]: 72%
Population Hoechst High Intensity Objects (%) [5]: 15%
Population Membrane Permeable-Phenotype (%) [5]: 9%
Population Mitochondria Different-Phenotype (%) [5]: 3%
Population Mitotic Cells (%) [5]: 76%
Population Normal (%) [5]: 84%
Population Pyknosed Nuclei (%) [5]: 11%
Population Tubulin-Different-Phenotype (%) [5]: 3%
Total Cell Count [5]: 545
Population Apoptotic (%) [6]: 6%
Population Fragmented Nuclei (%) [6]: 15%
Population Healthy Nuclei (%) [6]: 81%
Population Hoechst High Intensity Objects (%) [6]: 2%
Population Membrane Permeable-Phenotype (%) [6]: 5%
Population Mitochondria Different-Phenotype (%) [6]: 2%
Population Mitotic Cells (%) [6]: 93%
Population Normal (%) [6]: 97%
Population Pyknosed Nuclei (%) [6]: 2%
Population Tubulin-Different-Phenotype (%) [6]: 5%
Total Cell Count [6]: 2221
Population Apoptotic (%) [7]: 15%
Population Fragmented Nuclei (%) [7]: 16%
Population Healthy Nuclei (%) [7]: 73%
Population Hoechst High Intensity Objects (%) [7]: 12%
Population Membrane Permeable-Phenotype (%) [7]: 29%
Population Mitochondria Different-Phenotype (%) [7]: 6%
Population Mitotic Cells (%) [7]: 84%
Population Normal (%) [7]: 87%
Population Pyknosed Nuclei (%) [7]: 10%
Population Tubulin-Different-Phenotype (%) [7]: 54%
Total Cell Count [7]: 740
Population Apoptotic (%) [8]: 8%
Population Fragmented Nuclei (%) [8]: 12%
Population Healthy Nuclei (%) [8]: 84%
Population Hoechst High Intensity Objects (%) [8]: 3%
Population Membrane Permeable-Phenotype (%) [8]: 14%
Population Mitochondria Different-Phenotype (%) [8]: 7%
Population Mitotic Cells (%) [8]: 91%
Population Normal (%) [8]: 96%
Population Pyknosed Nuclei (%) [8]: 3%
Population Tubulin-Different-Phenotype (%) [8]: 55%
Total Cell Count [8]: 2031

Cc1cc2c(cc1N1C(=O)c3cccc4c(CCCO)ccc(c34)C1=O)n(C)c(=O)n2C
Population Apoptotic (%) [1]: 38%
Population Fragmented Nuclei (%) [1]: 14%
Population Healthy Nuclei (%) [1]: 44%
Population Hoechst High Intensity Objects (%) [1]: 16%
Population Membrane Permeable-Phenotype (%) [1]: 4%
Population Mitochondria Different-Phenotype (%) [1]: 77%
Population Mitotic Cells (%) [1]: 61%
Population Normal (%) [1]: 83%
Population Pyknosed Nuclei (%) [1]: 41%
Population Tubulin-Different-Phenotype (%) [1]: 47%
Total Cell Count [1]: 307
Population Apoptotic (%) [2]: 12%
Population Fragmented Nuclei (%) [2]: 5%
Population Healthy Nuclei (%) [2]: 50%
Population Hoechst High Intensity Objects (%) [2]: 6%
Population Membrane Permeable-Phenotype (%) [2]: 5%
Population Mitochondria Different-Phenotype (%) [2]: 15%
Population Mitotic Cells (%) [2]: 87%
Population Normal (%) [2]: 93%
Population Pyknosed Nuclei (%) [2]: 44%
Population Tubulin-Different-Phenotype (%) [2]: 22%
Total Cell Count [2]: 170
Population Apoptotic (%) [3]: 53%
Population Fragmented Nuclei (%) [3]: 7%
Population Healthy Nuclei (%) [3]: 43%
Population Hoechst High Intensity Objects (%) [3]: 9%
Population Membrane Permeable-Phenotype (%) [3]: 10%
Population Mitochondria Different-Phenotype (%) [3]: 92%
Population Mitotic Cells (%) [3]: 46%
Population Normal (%) [3]: 90%
Population Pyknosed Nuclei (%) [3]: 48%
Population Tubulin-Different-Phenotype (%) [3]: 94%
Total Cell Count [3]: 302
Population Apoptotic (%) [4]: 38%
Population Fragmented Nuclei (%) [4]: 2%
Population Healthy Nuclei (%) [4]: 45%
Population Hoechst High Intensity Objects (%) [4]: 4%
Population Membrane Permeable-Phenotype (%) [4]: 11%
Population Mitochondria Different-Phenotype (%) [4]: 82%
Population Mitotic Cells (%) [4]: 61%
Population Normal (%) [4]: 95%
Population Pyknosed Nuclei (%) [4]: 51%
Population Tubulin-Different-Phenotype (%) [4]: 96%
Total Cell Count [4]: 359
Population Apoptotic (%) [5]: 50%
Population Fragmented Nuclei (%) [5]: 13%
Population Healthy Nuclei (%) [5]: 44%
Population Hoechst High Intensity Objects (%) [5]: 12%
Population Membrane Permeable-Phenotype (%) [5]: 4%
Population Mitochondria Different-Phenotype (%) [5]: 61%
Population Mitotic Cells (%) [5]: 49%
Population Normal (%) [5]: 87%
Population Pyknosed Nuclei (%) [5]: 41%
Population Tubulin-Different-Phenotype (%) [5]: 44%
Total Cell Count [5]: 295
Population Apoptotic (%) [6]: 13%
Population Fragmented Nuclei (%) [6]: 5%
Population Healthy Nuclei (%) [6]: 75%
Population Hoechst High Intensity Objects (%) [6]: 2%
Population Membrane Permeable-Phenotype (%) [6]: 9%
Population Mitochondria Different-Phenotype (%) [6]: 11%
Population Mitotic Cells (%) [6]: 86%
Population Normal (%) [6]: 97%
Population Pyknosed Nuclei (%) [6]: 18%
Population Tubulin-Different-Phenotype (%) [6]: 22%
Total Cell Count [6]: 194
Population Apoptotic (%) [7]: 63%
Population Fragmented Nuclei (%) [7]: 12%
Population Healthy Nuclei (%) [7]: 54%
Population Hoechst High Intensity Objects (%) [7]: 11%
Population Membrane Permeable-Phenotype (%) [7]: 6%
Population Mitochondria Different-Phenotype (%) [7]: 87%
Population Mitotic Cells (%) [7]: 36%
Population Normal (%) [7]: 88%
Population Pyknosed Nuclei (%) [7]: 32%
Population Tubulin-Different-Phenotype (%) [7]: 91%
Total Cell Count [7]: 306
Population Apoptotic (%) [8]: 47%
Population Fragmented Nuclei (%) [8]: 5%
Population Healthy Nuclei (%) [8]: 63%
Population Hoechst High Intensity Objects (%) [8]: 3%
Population Membrane Permeable-Phenotype (%) [8]: 3%
Population Mitochondria Different-Phenotype (%) [8]: 71%
Population Mitotic Cells (%) [8]: 52%
Population Normal (%) [8]: 96%
Population Pyknosed Nuclei (%) [8]: 30%
Population Tubulin-Different-Phenotype (%) [8]: 90%
Total Cell Count [8]: 377
Population Apoptotic (%) [9]: 47%
Population Fragmented Nuclei (%) [9]: 22%
Population Healthy Nuclei (%) [9]: 28%
Population Hoechst High Intensity Objects (%) [9]: 14%
Population Membrane Permeable-Phenotype (%) [9]: 2%
Population Mitochondria Different-Phenotype (%) [9]: 33%
Population Mitotic Cells (%) [9]: 52%
Population Normal (%) [9]: 85%
Population Pyknosed Nuclei (%) [9]: 49%
Population Tubulin-Different-Phenotype (%) [9]: 29%
Total Cell Count [9]: 321
Population Apoptotic (%) [10]: 33%
Population Fragmented Nuclei (%) [10]: 14%
Population Healthy Nuclei (%) [10]: 79%
Population Hoechst High Intensity Objects (%) [10]: 2%
Population Membrane Permeable-Phenotype (%) [10]: 10%
Population Mitochondria Different-Phenotype (%) [10]: 7%
Population Mitotic Cells (%) [10]: 66%
Population Normal (%) [10]: 97%
Population Pyknosed Nuclei (%) [10]: 5%
Population Tubulin-Different-Phenotype (%) [10]: 22%
Total Cell Count [10]: 270
Population Apoptotic (%) [11]: 75%
Population Fragmented Nuclei (%) [11]: 19%
Population Healthy Nuclei (%) [11]: 64%
Population Hoechst High Intensity Objects (%) [11]: 8%
Population Membrane Permeable-Phenotype (%) [11]: 5%
Population Mitochondria Different-Phenotype (%) [11]: 59%
Population Mitotic Cells (%) [11]: 25%
Population Normal (%) [11]: 91%
Population Pyknosed Nuclei (%) [11]: 16%
Population Tubulin-Different-Phenotype (%) [11]: 71%
Total Cell Count [11]: 323
Population Apoptotic (%) [12]: 57%
Population Fragmented Nuclei (%) [12]: 15%
Population Healthy Nuclei (%) [12]: 75%
Population Hoechst High Intensity Objects (%) [12]: 3%
Population Membrane Permeable-Phenotype (%) [12]: 3%
Population Mitochondria Different-Phenotype (%) [12]: 41%
Population Mitotic Cells (%) [12]: 42%
Population Normal (%) [12]: 96%
Population Pyknosed Nuclei (%) [12]: 9%
Population Tubulin-Different-Phenotype (%) [12]: 79%
Total Cell Count [12]: 482
